Converted amounts (≈) assume the structure as drawn. Blank lines part the entries; values can stand above or below the compound they belong to. The source made the active and inactive calls. No cut-off for these calls is given here.
Assays:
Pseudomonas aeruginosa = test: Antibacterial activity against Pseudomonas aeruginosa ATCC 27853 incubated after 24 hrs by resazurin dye based broth microdilution assay; format: functional; conditions: ATCC 27853, 24 h
Enterococcus faecalis [1] = test: Antibacterial activity against Enterococcus faecalis ATCC 29212 incubated after 24 hrs by resazurin dye based broth microdilution assay; format: functional; conditions: ATCC 29212, 24 h
Escherichia coli [2] = test: Antibacterial activity against Escherichia coli ATCC 35218 incubated after 24 hrs by resazurin dye based broth microdilution assay; format: functional; conditions: ATCC 35218, 24 h
[3] = Selectivity index, ratio of IC50 for mouse NIH/3T3 cells to MIC90 for Listeria monocytogenes ATCC 7644; format: toxicity; conditions: read-out: Selectivity Index
Listeria monocytogenes = test: Antibacterial activity against Listeria monocytogenes ATCC 7644 incubated after 24 hrs by resazurin dye based broth microdilution assay; format: functional; conditions: ATCC 7644, 24 h
NIH3T3 = test: Cytotoxicity against mouse NIH/3T3 cells assessed as reduction in cell proliferation after 24 hrs by MTT assay; format: cell-based; conditions: NIH3T3, 24 h
Klebsiella pneumoniae = test: Antibacterial activity against Klebsiella pneumoniae ATCC 700603 incubated after 24 hrs by resazurin dye based broth microdilution assay; format: functional; conditions: Klebsiella pneumoniae, 700603, 24 h
[4] = Selectivity index, ratio of IC50 for mouse NIH/3T3 cells to MIC90 for Klebsiella pneumoniae ATCC 700603; format: toxicity; conditions: read-out: Selectivity Index
Staphylococcus aureus [5] = test: Antibacterial activity against Staphylococcus aureus ATCC 25923 assessed as decrease in ATP level at […] ug/ml after 24 hrs by BacTiter-Glo reagent based bioluminescence assay; format: functional
Enterococcus faecalis [6] = test: Antibacterial activity against Enterococcus faecalis ATCC 51299 incubated after 24 hrs by resazurin dye based broth microdilution assay; format: functional; conditions: ATCC 51299, 24 h
[7] = Selectivity index, ratio of IC50 for mouse NIH/3T3 cells to MIC90 for Pseudomonas aeruginosa ATCC 27853; format: toxicity; conditions: read-out: Selectivity Index
Escherichia coli [8] = test: Antibacterial activity against Escherichia coli ATCC 25922 incubated after 24 hrs by resazurin dye based broth microdilution assay; format: functional; conditions: ATCC 25922, 24 h
Staphylococcus aureus [9] = test: Antibacterial activity against Staphylococcus aureus ATCC 25923 incubated after 24 hrs by resazurin dye based broth microdilution assay; format: functional; conditions: ATCC 25923, 24 h
[10] = test system: Escherichia coli ATCC 25922; test: Inhibition of Escherichia coli DNA gyrase assessed as inhibition of enzyme-mediated supercoiling of relaxed pHOT1 DNA substrate after 30 mins by gel electrophoresis method
Summary of the method: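 E. coli DNA gyrase (1 U) was incubated with relaxed pHOT1 DNA substrate (0.25 µg) for 30 min at 37 °C. Compounds were tested at 15.6, 7.8, 3.9 and 1.95 µg/L. Controls were supercoiled DNA, relaxed DNA, relaxed DNA plus gyrase, and 1% DMSO. Supercoiling was read by agarose gel electrophoresis.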

Salmonella typhimurium [11] = test: Mutagenicity in Salmonella typhimurium TA98 assessed as increase in revertant colonies at 1.25 mg/ml in presence of Sprague-Dawley rat liver S9 fraction by Ames test relative to basal level; format: toxicity; conditions: salmonella enterica subsp. enterica serovar typhimurium
Summary of the method: (§1)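 Ames microplate format assay with strains TA98 and TA100, run with and without S9. Positive wells were counted per condition. The run was valid if positive controls gave more than 25 positive wells and negative controls fewer than 8.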

Salmonella typhimurium [12] = test: Mutagenicity in Salmonella typhimurium TA100 assessed as increase in revertant colonies at 1.25 mg/ml in presence of Sprague-Dawley rat liver S9 fraction by Ames test relative to basal level; format: toxicity; conditions: salmonella enterica subsp. enterica serovar typhimurium; summary of the method: as §1
Salmonella typhimurium [13] = test: Mutagenicity in Salmonella typhimurium TA98 assessed as increase in revertant colonies at 0.625 mg/ml in absence of Sprague-Dawley rat liver S9 fraction by Ames test relative to basal level; format: toxicity; conditions: salmonella enterica subsp. enterica serovar typhimurium; summary of the method: as §1
Salmonella typhimurium [14] = test: Mutagenicity in Salmonella typhimurium TA100 assessed as increase in revertant colonies at 2.5 mg/ml in absence of Sprague-Dawley rat liver S9 fraction by Ames test relative to basal level; format: toxicity; conditions: salmonella enterica subsp. enterica serovar typhimurium; summary of the method: as §1
Salmonella typhimurium [15] = test: Mutagenicity in Salmonella typhimurium TA98 assessed as increase in revertant colonies at 5 mg/ml in presence of Sprague-Dawley rat liver S9 fraction by Ames test relative to basal level; format: toxicity; conditions: salmonella enterica subsp. enterica serovar typhimurium; summary of the method: as §1
Salmonella typhimurium [16] = test: Mutagenicity in Salmonella typhimurium TA98 assessed as increase in revertant colonies at 5 mg/ml in absence of Sprague-Dawley rat liver S9 fraction by Ames test relative to basal level; format: toxicity; conditions: salmonella enterica subsp. enterica serovar typhimurium; summary of the method: as §1
Salmonella typhimurium [17] = test: Mutagenicity in Salmonella typhimurium TA98 assessed as increase in revertant colonies at 0.3125 mg/ml in presence of Sprague-Dawley rat liver S9 fraction by Ames test relative to basal level; format: toxicity; conditions: salmonella enterica subsp. enterica serovar typhimurium; summary of the method: as §1
Salmonella typhimurium [18] = test: Mutagenicity in Salmonella typhimurium TA100 assessed as increase in revertant colonies at 0.625 mg/ml in absence of Sprague-Dawley rat liver S9 fraction by Ames test relative to basal level; format: toxicity; conditions: salmonella enterica subsp. enterica serovar typhimurium; summary of the method: as §1
Salmonella typhimurium [19] = test: Mutagenicity in Salmonella typhimurium TA98 assessed as increase in revertant colonies at 1.25 mg/ml in absence of Sprague-Dawley rat liver S9 fraction by Ames test relative to basal level; format: toxicity; conditions: salmonella enterica subsp. enterica serovar typhimurium; summary of the method: as §1
Salmonella typhimurium [20] = test: Mutagenicity in Salmonella typhimurium TA100 assessed as increase in revertant colonies at 0.156 mg/ml in absence of Sprague-Dawley rat liver S9 fraction by Ames test relative to basal level; format: toxicity; conditions: salmonella enterica subsp. enterica serovar typhimurium; summary of the method: as §1
Salmonella typhimurium [21] = test: Mutagenicity in Salmonella typhimurium TA98 assessed as increase in revertant colonies at 0.625 mg/ml in presence of Sprague-Dawley rat liver S9 fraction by Ames test relative to basal level; format: toxicity; conditions: salmonella enterica subsp. enterica serovar typhimurium; summary of the method: as §1
Salmonella typhimurium [22] = test: Mutagenicity in Salmonella typhimurium TA98 assessed as increase in revertant colonies at 0.3125 mg/ml in absence of Sprague-Dawley rat liver S9 fraction by Ames test relative to basal level; format: toxicity; conditions: salmonella enterica subsp. enterica serovar typhimurium; summary of the method: as §1
Salmonella typhimurium [23] = test: Mutagenicity in Salmonella typhimurium TA100 assessed as increase in revertant colonies at 0.3125 mg/ml in presence of Sprague-Dawley rat liver S9 fraction by Ames test relative to basal level; format: toxicity; conditions: salmonella enterica subsp. enterica serovar typhimurium; summary of the method: as §1
Salmonella typhimurium [24] = test: Mutagenicity in Salmonella typhimurium TA100 assessed as increase in revertant colonies at 0.156 mg/ml in presence of Sprague-Dawley rat liver S9 fraction by Ames test relative to basal level; format: toxicity; conditions: salmonella enterica subsp. enterica serovar typhimurium; summary of the method: as §1
Salmonella typhimurium [25] = test: Mutagenicity in Salmonella typhimurium TA98 assessed as increase in revertant colonies at 2.5 mg/ml in presence of Sprague-Dawley rat liver S9 fraction by Ames test relative to basal level; format: toxicity; conditions: salmonella enterica subsp. enterica serovar typhimurium; summary of the method: as §1
Salmonella typhimurium [26] = test: Mutagenicity in Salmonella typhimurium TA98 assessed as increase in revertant colonies at 2.5 mg/ml in absence of Sprague-Dawley rat liver S9 fraction by Ames test relative to basal level; format: toxicity; conditions: salmonella enterica subsp. enterica serovar typhimurium; summary of the method: as §1
Salmonella typhimurium [27] = test: Mutagenicity in Salmonella typhimurium TA100 assessed as increase in revertant colonies at 2.5 mg/ml in presence of Sprague-Dawley rat liver S9 fraction by Ames test relative to basal level; format: toxicity; conditions: salmonella enterica subsp. enterica serovar typhimurium; summary of the method: as §1
Salmonella typhimurium [28] = test: Mutagenicity in Salmonella typhimurium TA100 assessed as increase in revertant colonies at 5 mg/ml in absence of Sprague-Dawley rat liver S9 fraction by Ames test relative to basal level; format: toxicity; conditions: salmonella enterica subsp. enterica serovar typhimurium; summary of the method: as §1
Salmonella typhimurium [29] = test: Mutagenicity in Salmonella typhimurium TA98 assessed as increase in revertant colonies at 0.156 mg/ml in absence of Sprague-Dawley rat liver S9 fraction by Ames test relative to basal level; format: toxicity; conditions: salmonella enterica subsp. enterica serovar typhimurium; summary of the method: as §1
Salmonella typhimurium [30] = test: Mutagenicity in Salmonella typhimurium TA100 assessed as increase in revertant colonies at 5 mg/ml in presence of Sprague-Dawley rat liver S9 fraction by Ames test relative to basal level; format: toxicity; conditions: salmonella enterica subsp. enterica serovar typhimurium; summary of the method: as §1
Salmonella typhimurium [31] = test: Mutagenicity in Salmonella typhimurium TA100 assessed as increase in revertant colonies at 0.625 mg/ml in presence of Sprague-Dawley rat liver S9 fraction by Ames test relative to basal level; format: toxicity; conditions: salmonella enterica subsp. enterica serovar typhimurium; summary of the method: as §1
Salmonella typhimurium [32] = test: Mutagenicity in Salmonella typhimurium TA100 assessed as increase in revertant colonies at 1.25 mg/ml in absence of Sprague-Dawley rat liver S9 fraction by Ames test relative to basal level; format: toxicity; conditions: salmonella enterica subsp. enterica serovar typhimurium; summary of the method: as §1
Salmonella typhimurium [33] = test: Mutagenicity in Salmonella typhimurium TA98 assessed as increase in revertant colonies at 0.156 mg/ml in presence of Sprague-Dawley rat liver S9 fraction by Ames test relative to basal level; format: toxicity; conditions: salmonella enterica subsp. enterica serovar typhimurium; summary of the method: as §1
Salmonella typhimurium [34] = test: Mutagenicity in Salmonella typhimurium TA100 assessed as increase in revertant colonies at 0.3125 mg/ml in absence of Sprague-Dawley rat liver S9 fraction by Ames test relative to basal level; format: toxicity; conditions: salmonella enterica subsp. enterica serovar typhimurium; summary of the method: as §1

MIC90 (Pseudomonas aeruginosa): 15.6 µg/mL (≈ 30.4 µM) | MIC90 (Enterococcus faecalis [1]): 7.8 µg/mL (≈ 15.2 µM) | MIC90 (Escherichia coli [2]): 3.9 µg/mL (≈ 7.6 µM) | MIC90 (Listeria monocytogenes): 15.6 µg/mL (≈ 30.4 µM) | MIC90 (Klebsiella pneumoniae): 15.6 µg/mL (≈ 30.4 µM) | MIC90 (Enterococcus faecalis [6]): 15.6 µg/mL (≈ 30.4 µM) | MIC90 (Escherichia coli [8]): 3.9 µg/mL (≈ 7.6 µM) | MIC90 (Staphylococcus aureus [9]): 1.95 µg/mL (≈ 3.8 µM) | inhibition [10]: Dose-dependent effect
SMILES: O=C(O)c1cn(-c2ccc(F)cc2F)c2nc(Sc3nc4cc([N+](=O)[O-])ccc4[nH]3)c(F)cc2c1=O
selectivity ratio [3]: 8 | IC50 (NIH3T3): 122 µg/mL (≈ 237 µM) | selectivity ratio [4]: 8 | Activity (Staphylococcus aureus [5]): Active | selectivity ratio [7]: 8

MIC90 (Pseudomonas aeruginosa): 7.8 µg/mL (≈ 15.9 µM) | MIC90 (Enterococcus faecalis [1]): 3.9 µg/mL (≈ 7.97 µM) | MIC90 (Escherichia coli [2]): 1.95 µg/mL (≈ 3.98 µM) | MIC90 (Listeria monocytogenes): 7.8 µg/mL (≈ 15.9 µM) | MIC90 (Klebsiella pneumoniae): 7.8 µg/mL (≈ 15.9 µM) | MIC90 (Enterococcus faecalis [6]): 3.9 µg/mL (≈ 7.97 µM) | MIC90 (Escherichia coli [8]): 1.95 µg/mL (≈ 3.98 µM) | MIC90 (Staphylococcus aureus [9]): 1.95 µg/mL (≈ 3.98 µM) | inhibition [10]: Dose-dependent effect
SMILES: CN(C)CCCN1CCN(c2nc3c(cc2F)c(=O)c(C(=O)O)cn3-c2ccc(F)cc2F)CC1
fold change (FC) (Salmonella typhimurium [11]): 0 | fold change (FC) (Salmonella typhimurium [12]): 0 | fold change (FC) (Salmonella typhimurium [13]): 0 | selectivity ratio [3]: 54 | fold change (FC) (Salmonella typhimurium [14]): 0 | IC50 (NIH3T3): 440 µg/mL (≈ 899 µM) | fold change (FC) (Salmonella typhimurium [15]): 0 | fold change (FC) (Salmonella typhimurium [16]): 0 | fold change (FC) (Salmonella typhimurium [17]): 0.11 | fold change (FC) (Salmonella typhimurium [18]): 0 | selectivity ratio [4]: 54 | fold change (FC) (Salmonella typhimurium [19]): 0 | fold change (FC) (Salmonella typhimurium [20]): 0 | Activity (Staphylococcus aureus [5]): Active | fold change (FC) (Salmonella typhimurium [21]): 0 | fold change (FC) (Salmonella typhimurium [22]): 0 | fold change (FC) (Salmonella typhimurium [23]): 0 | fold change (FC) (Salmonella typhimurium [24]): 0 | fold change (FC) (Salmonella typhimurium [25]): 0 | fold change (FC) (Salmonella typhimurium [26]): 0 | fold change (FC) (Salmonella typhimurium [27]): 0 | fold change (FC) (Salmonella typhimurium [28]): 0 | fold change (FC) (Salmonella typhimurium [29]): 0 | fold change (FC) (Salmonella typhimurium [30]): 0 | selectivity ratio [7]: 54 | fold change (FC) (Salmonella typhimurium [31]): 0 | fold change (FC) (Salmonella typhimurium [32]): 0 | fold change (FC) (Salmonella typhimurium [33]): 0 | fold change (FC) (Salmonella typhimurium [34]): 0

Reference: ChEMBL document CHEMBL3994650, “New 1,4-dihydro[1,8]naphthyridine derivatives as DNA gyrase inhibitors” (Bioorg Med Chem Lett, 2017)
